In ChEMBL document CHEMBL5236592, “Induction of Ferroptosis in Glioblastoma and Ovarian Cancers by a New Pyrrole Tubulin Assembly Inhibitor” (J Med Chem, 2022):
Activity calls are given as the source filed them.

Legend:
Type in all cases: functional, organism-based
Details in all cases: time 40.0 day
[1] = tested on: SK-OV-3; experiment: Antitumor activity against human SK-OV-3 cells xenografted in BALB/C nu/nu mouse assessed as reduction in tumor growth at 25 mg/kg, ip administered every 2 days for 40 days
Procedure, shortened: (§1)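 Female BALB/c nu/nu mice, 10 weeks old, 4 per group. Received subcutaneous U-87 MG or SKOV-3 cells (1 × 10^8 cells/mL, harvested in log phase). Dosed ip with 100 μL at 25 mg/kg every 2 days; controls got 100 μL saline on the same schedule. Sacrificed at 40 days; tumors weighed, volume = ab²/2. Tumor sections (6 μm, paraffin) stained by immunofluorescence for Ki67 or CD31 with Alexa Fluor 488 secondary.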

[2] = tested on: U-87MG ATCC; experiment: Induction of ferroptosis-mediated antitumor activity against human U-87 MG cells xenografted in BALB/C nu/nu mouse assessed as increase in malondialdehyde level in tumor at 25 mg/kg, ip administered every 2 days for 40 days by biochemical analysis
Procedure, shortened: (§2)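 U-87 MG or SKOV-3 sc xenografts (1 × 10^8 cells/mL) in female BALB/c nu/nu mice, 4 per group. Given 25 mg/kg ip in 100 μL every 2 days, or saline. Tumors harvested on day 40 and assayed for LPO, MDA, lactic acid, total glutathione (GSH + GSSG), ATP and Fe2+.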

[3] = tested on: SK-OV-3; experiment: Induction of ferroptosis-mediated antitumor activity against human SK-OV-3 cells xenografted in BALB/C nu/nu mouse assessed as increase in malondialdehyde level in tumor at 25 mg/kg, ip administered every 2 days for 40 days by biochemical analysis; procedure, shortened: as §2
[4] = tested on: Mus musculus; experiment: Upregulation of Gls2 mRNA expression in tumor of BALB/C nu/nu mouse xenografted with human U-87 MG cells at 25 mg/kg, ip administered every 2 days for 40 days by qPCR analysis
Procedure, shortened: (§3)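 Female BALB/c nu/nu mice, 10 weeks old, 4 per group. Inoculated s.c. with 1 × 10^8 cells/mL of log-phase U-87 MG or SKOV-3 cells. Dosed i.p. with 100 μL at 25 mg/kg every 2 days; controls got 100 μL saline. Tumors harvested on day 40. RNA extracted from about 20 mg of tissue. qPCR panel of 69 genes, 40 cycles (94 °C 20 s, 60 °C 34 s). Analysed by 2–ΔΔCt; fold ≥1.5 taken as increased.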

[5] = tested on: Mus musculus; experiment: Upregulation of Alfm1 mRNA expression in tumor of BALB/C nu/nu mouse xenografted with human U-87 MG cells at 25 mg/kg, ip administered every 2 days for 40 days by qPCR analysis
Procedure, shortened: (§4)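 Female BALB/c nu/nu mice bearing sc U-87 MG or SKOV-3 xenografts were dosed ip at 25 mg/kg (100 μL) every 2 days, or given saline, and tumors were taken at day 40. RNA was extracted from about 20 mg of tissue. qPCR ran 40 cycles (95 °C 15 min; 94 °C 20 s; 60 °C 34 s) on a 69-gene panel. Fold change was by 2^–ΔΔCt, with ≥1.5 counted as increased.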

[6] = tested on: Mus musculus; experiment: Upregulation of Sat1 mRNA expression in tumor of BALB/C nu/nu mouse xenografted with human U-87 MG cells at 25 mg/kg, ip administered every 2 days for 40 days by qPCR analysis; procedure, shortened: as §3
[7] = tested on: Mus musculus; experiment: Upregulation of Akr1c1 mRNA expression in tumor of BALB/C nu/nu mouse xenografted with human U-87 MG cells at 25 mg/kg, ip administered every 2 days for 40 days by qPCR analysis; procedure, shortened: as §4
[8] = tested on: Mus musculus; experiment: Upregulation of Gpx4 mRNA expression in tumor of BALB/C nu/nu mouse xenografted with human U-87 MG cells at 25 mg/kg, ip administered every 2 days for 40 days by qPCR analysis; procedure, shortened: as §3
[9] = tested on: Mus musculus; experiment: Upregulation of Ireb2 mRNA expression in tumor of BALB/C nu/nu mouse xenografted with human U-87 MG cells at 25 mg/kg, ip administered every 2 days for 40 days by qPCR analysis; procedure, shortened: as §3
[10] = tested on: Mus musculus; experiment: Upregulation of Cpx mRNA expression in tumor of BALB/C nu/nu mouse xenografted with human SK-OV-3 cells at 25 mg/kg, ip administered every 2 days for 40 days by qPCR analysis; procedure, shortened: as §4
[11] = tested on: Mus musculus; experiment: Upregulation of Hspb1 mRNA expression in tumor of BALB/C nu/nu mouse xenografted with human SK-OV-3 cells at 25 mg/kg, ip administered every 2 days for 40 days by qPCR analysis; procedure, shortened: as §3
[12] = tested on: Mus musculus; experiment: Upregulation of ALOX5 mRNA expression in tumor of BALB/C nu/nu mouse xenografted with human SK-OV-3 cells at 25 mg/kg, ip administered every 2 days for 40 days by qPCR analysis; procedure, shortened: as §4
[13] = tested on: Mus musculus; experiment: Upregulation of Slc7a11 mRNA expression in tumor of BALB/C nu/nu mouse xenografted with human SK-OV-3 cells at 25 mg/kg, ip administered every 2 days for 40 days by qPCR analysis; procedure, shortened: as §3
[14] = tested on: Mus musculus; experiment: Upregulation of Ptgs2 mRNA expression in tumor of BALB/C nu/nu mouse xenografted with human SK-OV-3 cells at 25 mg/kg, ip administered every 2 days for 40 days by qPCR analysis; procedure, shortened: as §3
[15] = tested on: Mus musculus; experiment: Upregulation of Gclm mRNA expression in tumor of BALB/C nu/nu mouse xenografted with human SK-OV-3 cells at 25 mg/kg, ip administered every 2 days for 40 days by qPCR analysis; procedure, shortened: as §4
[16] = tested on: Mus musculus; experiment: Upregulation of Sqs mRNA expression in tumor of BALB/C nu/nu mouse xenografted with human SK-OV-3 cells at 25 mg/kg, ip administered every 2 days for 40 days by qPCR analysis; procedure, shortened: as §3
[17] = tested on: Mus musculus; experiment: Upregulation of Hspb5 mRNA expression in tumor of BALB/C nu/nu mouse xenografted with human SK-OV-3 cells at 25 mg/kg, ip administered every 2 days for 40 days by qPCR analysis; procedure, shortened: as §3
[18] = tested on: U-87MG ATCC; experiment: Antitumor activity against human U-87 MG cells xenografted in BALB/C nu/nu mouse assessed as reduction in Ki67 expression in tumor at 25 mg/kg, ip administered every 2 days for 40 days by immunofluoresence staining based assay; procedure, shortened: as §1
[19] = tested on: SK-OV-3; experiment: Antitumor activity against human SK-OV-3 cells xenografted in BALB/C nu/nu mouse assessed as reduction in CD31 expression in tumor at 25 mg/kg, ip administered every 2 days for 40 days by immunofluoresence staining based assay; procedure, shortened: as §1
[20] = tested on: U-87MG ATCC; experiment: Induction of ferroptosis-mediated antitumor activity against human U-87 MG cells xenografted in BALB/C nu/nu mouse assessed as reduction in FTH1 protein expression in tumor at 25 mg/kg, ip administered every 2 days for 40 days by immunofluoresence staining based assay
Procedure, shortened: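 Xenografts of U-87 MG or SKOV-3 (1 × 10^8 cells/mL, sc) in female BALB/c nu/nu mice, 4 per group. Treated ip at 25 mg/kg in 100 μL every 2 days versus saline, tumors collected at day 40. Paraffin sections (6 μm) were blocked at 37 °C for 30 min, then incubated with rabbit anti-GPX4 or anti-FTH1 and then Alexa Fluor 488 anti-rabbit, each for 45 min at 37 °C.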

Measured: Activity

COc1cc(C(=O)c2cn(-c3ncccn3)cc2-c2ccco2)cc(OC)c1OC
active: all assays above
